# Test results published in PMC8966054 (Bioorganic & medicinal chemistry letters, 2022).
# Experiments:
# [1] = Human liver microsome stability / intrinsic clearance; assay type: in vitro ADME; settings: for CLint scaled: human, liver microsomes
# [2] = Mouse liver microsome stability / intrinsic clearance; assay type: in vitro ADME; settings: for CLint scaled: mouse, liver microsomes
# [3] = tested on: other dopamine receptors (D1-3,5); assay: Binding at other dopamine receptors; set-up: species or system human
# Summary of the method: (§1)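 Ki from competitive inhibition of radioligand binding in membranes from HEK293 cells stably expressing the human receptor. [3H]N-methylspiperone was used for D2R, D3R and D4R, and [3H]SCH23390 for D1R and D5R.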
# In vivo rat cassette PK = settings: iv, 0.25 mg/kg
# [4] = Human plasma protein binding; assay type: in vitro ADME; settings: fraction unbound
# Metabolite ID study = assay type: in vitro ADME
# 6-OHDA mouse model = 6-OHDA mouse model ref 13; cited from earlier work
# hD4R = target: T1, hD4R (Homo sapiens, UniProt P21917); assay: D4R competitive radioligand binding
# T1 sequence (P21917 1-419): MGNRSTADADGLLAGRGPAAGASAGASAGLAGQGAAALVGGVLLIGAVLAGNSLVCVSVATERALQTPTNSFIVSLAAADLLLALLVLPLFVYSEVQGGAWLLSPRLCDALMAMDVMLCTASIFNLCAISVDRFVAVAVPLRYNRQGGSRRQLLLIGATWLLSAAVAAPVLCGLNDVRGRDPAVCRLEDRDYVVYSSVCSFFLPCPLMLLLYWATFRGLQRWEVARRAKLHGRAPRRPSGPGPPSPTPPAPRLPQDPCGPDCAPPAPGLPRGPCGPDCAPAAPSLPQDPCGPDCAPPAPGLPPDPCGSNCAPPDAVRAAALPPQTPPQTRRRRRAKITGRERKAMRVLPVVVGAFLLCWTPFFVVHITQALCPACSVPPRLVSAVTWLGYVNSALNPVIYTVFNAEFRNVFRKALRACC
# Summary of the method: as §1
# Mouse plasma stability = assay type: in vitro ADME
CLint scaled [1] [mL/min/kg],CLint scaled [2] [mL/min/kg],SMILES,also measured
44.6,310,FC(F)(F)c1cccc(COC2CCN(Cc3cn4ccccc4n3)CC2)c1 [Compound 9c],
689,1400,Fc1ccc(CO[C@H]2CCCN(Cc3cn4ccccc4n3)C2)cc1F [Compound 8i],
48.3,90.4,Fc1cc(COC2CCN(Cc3ccc4[nH]cnc4c3)CC2)ccc1Cl [Compound 9l],clearance (In vivo rat cassette PK): 199 mL/min/kg
212,917,Fc1cc(COC2CCN(Cc3ncc4ccccn34)CC2)ccc1Cl [Compound 9e],Human liver microsome stability [1]: not as stable; Mouse liver microsome stability [2]: not as stable
< 20,158,Fc1ccc(COC2CCN(Cc3cn4ccccc4n3)CC2)cc1F [Compound 9b],Human liver microsome stability [1]: stable; Mouse liver microsome stability [2]: modestly stable; clearance (In vivo rat cassette PK): 116 mL/min/kg
42.7,85.3,Cn1ncc2cc(CN3CCC(OCc4ccc(Cl)c(F)c4)CC3)ccc21 [Compound 9v],
< 23.1,380,Fc1cccc(COC2CCN(Cc3cn4ccccc4n3)CC2)c1 [Compound 9a],Fold improvement of D4 activity vs 3-O-derivative (hD4R): 10 fold; Human liver microsome stability [1]: stable; Mouse liver microsome stability [2]: modestly stable
44.1,96.8,Fc1cc(COC2CCN(Cc3cn4ccccc4n3)CC2)ccc1Cl [Compound 9d],clearance (In vivo rat cassette PK): 134 mL/min/kg
114,140,Cc1nc(CN2CCC(OCc3ccc(Cl)c(F)c3)CC2)c2ccccn12 [Compound 9j],

# The remaining lines, values behind:
SMILES,CLint scaled [1] [mL/min/kg],CLint scaled [2] [mL/min/kg],also measured
COc1ccc(CN2CCC[C@H](OCc3cccc(F)c3)C2)cc1F [Compound 8a],,,Selectivity against the other dopamine receptors [3]: selective
Fc1cccc(COC2CCN(Cc3ncn4ccccc34)CC2)c1 [Compound 9h],340,1260,Human liver microsome stability [1]: not as stable; Mouse liver microsome stability [2]: not as stable
Fc1ccc(COC2CCN(Cc3cc4ccc(Cl)cc4[nH]3)CC2)cc1F [Compound 9y],23.5,83.2,C0 (In vivo rat cassette PK): 36.9 ng/mL
Cn1cnc2cc(CN3CCC(OCc4cccc(C(F)(F)F)c4)CC3)ccc21 [Compound 9p],63.3,85.2,clearance (In vivo rat cassette PK): 107 mL/min/kg
"COc1ccc(CN2CCO[C@H](COc3ccccc3)C2)cc1F [Compound 1, reference compound]",,2130,Human liver microsome stability [1]: highly unstable; Mouse liver microsome stability [2]: highly unstable; Plasma Protein Binding (%fu) hPPB [4]: 3.1 %fu; Major metabolic liability (metabolite ID) (Metabolite ID study): N-dealkylation; Dyskinesia AIM (abnormal involuntary movement) scores (6-OHDA mouse model): dose-dependent reduction
Cc1nc(CN2CCC(OCc3cccc(C(F)(F)F)c3)CC2)c2ccccn12 [Compound 9i],85.3,272,
Fc1cccc(CO[C@H]2CCCN(Cc3ncn4ccccc34)C2)c1 [Compound 8n],,,D4 activity (hD4R): much less active or inactive
FC(F)(F)Oc1cccc(CO[C@H]2CCCN(Cc3ncc4ccccn34)C2)c1 [Compound 8q],,,D4 activity (hD4R): much less active or inactive
Cc1cccc(CO[C@H]2CCCN(Cc3ncc4ccccn34)C2)n1 [Compound 8r],,,D4 activity (hD4R): much less active or inactive
COc1ccc(CN2CCC[C@H](OCc3ccc(F)c(F)c3)C2)cc1F [Compound 8b],272,1260,
Cn1ncc2cc(CN3CCC(OCc4cccc(C(F)(F)F)c4)CC3)ccc21 [Compound 9w],63.3,85.2,
Fc1ccc(CO[C@H]2CCCN(Cc3ncn4ccccc34)C2)cc1F [Compound 8o],622,5370,
Cc1cc(NC(=O)CN2CCC(OCc3ccc(F)c(F)c3)CC2)ccc1F [Compound 11d],49.5,306,Selectivity against the other dopamine receptors [3]: selective for D4; Human liver microsome stability [1]: moderately stable; Mouse liver microsome stability [2]: moderately stable; Mouse plasma stability (Mouse plasma stability): not stable; Plasma stability (footnote symbol in mPPB column) (Mouse plasma stability; mouse plasma): c
FC(F)(F)c1cccc(COC2CCN(Cc3ccc4[nH]cnc4c3)CC2)c1 [Compound 9m],32.9,76.4,
Fc1ccc(COC2CCN(Cc3ccc4[nH]cnc4c3)CC2)cc1F [Compound 9n],< 20,93.9,clearance (In vivo rat cassette PK): 235 mL/min/kg
COc1ccc(CN2CCC[C@@H](OCc3ccc(F)c(C)c3)C2)cc1F [Compound 8d],,,"Fold less active, (R)-enantiomer vs (S)-enantiomer at D4 (hD4R): 15 fold"
Cc1c(Cl)cccc1NC(=O)CN1CCC(OCc2ccc(F)c(F)c2)CC1 [Compound 11a],145,287,Selectivity against the other dopamine receptors [3]: selective for D4; C0 (In vivo rat cassette PK): 91 ng/mL; clearance (In vivo rat cassette PK): 22 mL/min/kg
FC(F)(F)c1cccc(COC2CCN(Cc3cc4ccc(Cl)cc4[nH]3)CC2)c1 [Compound 9z],26.9,71.5,
Cn1ncc2cc(CN3CCC(OCc4ccc(F)c(F)c4)CC3)ccc21 [Compound 9u],,104,clearance (In vivo rat cassette PK): 140 mL/min/kg
